Laboratory results published in ChEMBL document CHEMBL1138023, “Macrocyclic ketone analogues of halichondrin B” (Bioorg Med Chem Lett, 2004).

Assays:
[1] = In vitro reversibility ratio in U937 cells; format: functional, U-937
How it was run: (§1)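 Human histiocytic lymphoma U937 cells, read by flow cytometry. Scores whether a complete mitotic block is maintained 10 h after drug washout.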

P388 = test: Fold resistance calculated as the inhibition concentration ratio between retrovirally transformed murine P388/VMDRC.04 and parental P388 cells; format: functional
How it was run: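 Readout of P-glycoprotein (PgP) susceptibility: IC50 in the retrovirally transformed P388/VMDRC.04 line divided by IC50 in parental P388 cells, giving fold resistance.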

U-937 [2] = test: In vitro inhibitory concentration required to inhibit the growth of U937 cells was determined at 10 hr by mitotic block reversibility assay; format: functional; settings: Homo sapiens, U-937, 10 h; how it was run: as §1
U-937 [3] = test: In vitro inhibitory concentration required to inhibit the growth of U937 cells was determined at 0 hr by mitotic block reversibility assay; format: functional; settings: Homo sapiens, U-937, 0 h
DLD-1 = test: In vitro inhibitory concentration required to inhibit the growth of DLD-1 cells under continuous exposure conditions for 3-4 days; format: functional, cell-based; settings: Homo sapiens
How it was run: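 Human colon cancer DLD-1 cells grown under continuous drug exposure for 3–4 days. Growth inhibition measured and IC50 reported ± SEM, n = number of experiments.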

| Structure (SMILES) | Reversibility ratio [1] | FR (P388) | IC99 (U-937 [2]) [µM] | IC99 (U-937 [3]) [µM] | IC50 (DLD-1) [nM] |
| --- | --- | --- | --- | --- | --- |
| C=C1C[C@@H]2CC[C@@]34C[C@@H]5O[C@@H]6C(O[C@H]7CC[C@H](CC(=O)C[C@@H]8[C@@H](OC)[C@@H](C[C@H](O)COC(=O)Nc9ccccc9)O[C@H]8C[C@H]8O[C@@H](CC[C@@H]1O2)C[C@@H](C)C8=C)O[C@@H]7[C@@H]6O3)[C@H]5O4 | 22 | 5.7 | 0.065 | 0.003 | 1 |
| C=C1C[C@@H]2CC[C@@]34C[C@@H]5O[C@@H]6C(O[C@H]7CC[C@H](CC(=O)O[C@@H]8[C@@H](OC)[C@H](O)[C@H](CCO)O[C@H]8C[C@H]8O[C@@H](CC[C@@H]1O2)C[C@@H](C)C8=C)O[C@@H]7[C@@H]6O3)[C@H]5O4 | 30 | – | – | 0.01 | – |
| C=C1C[C@@H]2CC[C@@]34C[C@@H]5O[C@@H]6C(O[C@H]7CC[C@H](CC(=O)C[C@@H]8[C@@H](OC)[C@@H](C[C@H](O)CN(C)C)O[C@H]8C[C@H]8O[C@@H](CC[C@@H]1O2)C[C@@H](C)C8=C)O[C@@H]7[C@@H]6O3)[C@H]5O4 | 10 | 22 | 0.01 | 0.001 | 1.2 |
| C=C1C[C@@H]2CC[C@@]34C[C@@H]5O[C@@H]6C(O[C@H]7CC[C@H](CC(=O)C[C@@H]8[C@@H](OC)[C@@H](C[C@H](O)COC(=O)Nc9ccc(OC)cc9)O[C@H]8C[C@H]8O[C@@H](CC[C@@H]1O2)C[C@@H](C)C8=C)O[C@@H]7[C@@H]6O3)[C@H]5O4 | 10 | 5.8 | 0.03 | 0.003 | 0.86 |
| C=C1C[C@@H]2CC[C@@]34C[C@@H]5O[C@@H]6C(O[C@H]7CC[C@H](CC(=O)C[C@@H]8[C@@H](OC)[C@@H](C[C@H](O)CNC(=O)C(=O)c9ccccc9)O[C@H]8C[C@H]8O[C@@H](CC[C@@H]1O2)C[C@@H](C)C8=C)O[C@@H]7[C@@H]6O3)[C@H]5O4 | 3 | 3.6 | 0.01 | 0.003 | 0.87 |
| C=C1C[C@@H]2CC[C@@]34C[C@@H]5O[C@@H]6C(O[C@H]7CC[C@H](CC(=O)C[C@@H]8[C@@H](OC)[C@@H](C[C@H](O)CC#N)O[C@H]8C[C@H]8O[C@@H](CC[C@@H]1O2)C[C@@H](C)C8=C)O[C@@H]7[C@@H]6O3)[C@H]5O4 | 15 | 7 | 0.03 | 0.002 | 0.49 |
| C=C1C[C@@H]2CC[C@@]34C[C@@H]5O[C@@H]6C(O[C@H]7CC[C@H](CC(=O)C[C@@H]8[C@@H](OC)[C@@H](C[C@H](O)CN9CCOCC9)O[C@H]8C[C@H]8O[C@@H](CC[C@@H]1O2)C[C@@H](C)C8=C)O[C@@H]7[C@@H]6O3)[C@H]5O4 | 7 | 4.7 | 0.02 | 0.003 | 0.43 |
| C=C1C[C@@H]2CC[C@@]34C[C@@H]5O[C@@H]6C(O[C@H]7CC[C@H](CC(=O)O[C@@H]8[C@@H](OC)[C@@H](C[C@H](O)CO)O[C@H]8C[C@H]8O[C@@H](CC[C@@H]1O2)C[C@@H](C)C8=C)O[C@@H]7[C@@H]6O3)[C@H]5O4 | 8 | – | – | 0.002 | – |
| C=C1C[C@@H]2CC[C@@]34C[C@@H]5O[C@@H]6C(O[C@H]7CC[C@H](CC(=O)C[C@@H]8[C@@H](OC)[C@@H](C[C@H](O)COS(C)(=O)=O)O[C@H]8C[C@H]8O[C@@H](CC[C@@H]1O2)C[C@@H](C)C8=C)O[C@@H]7[C@@H]6O3)[C@H]5O4 | 10 | 3 | 0.03 | 0.003 | 0.8 |
| C=C1C[C@@H]2CC[C@@]34C[C@@H]5O[C@@H]6C(O[C@H]7CC[C@H](CC(=O)C[C@@H]8[C@@H](OC)[C@@H](CCO)O[C@H]8C[C@H]8O[C@@H](CC[C@@H]1O2)C[C@@H](C)C8=C)O[C@@H]7[C@@H]6O3)[C@H]5O4 | 33 | 8.5 | 0.1 | 0.003 | 0.66 |
| C=C1C[C@@H]2CC[C@@]34C[C@@H]5O[C@@H]6C(O[C@H]7CC[C@H](CC(=O)C[C@@H]8[C@@H](OC)[C@@H](C[C@H](O)CSc9ccc(Cl)cc9)O[C@H]8C[C@H]8O[C@@H](CC[C@@H]1O2)C[C@@H](C)C8=C)O[C@@H]7[C@@H]6O3)[C@H]5O4 | 20 | 2 | 0.2 | 0.01 | 1.2 |
| C=C1C[C@@H]2CC[C@@]34C[C@@H]5O[C@@H]6C(O[C@H]7CC[C@H](CC(=O)C[C@@H]8[C@@H](OC)[C@@H](C[C@H](O)CO)O[C@H]8C[C@H]8O[C@@H](CC[C@@H]1O2)C[C@@H](C)C8=C)O[C@@H]7[C@@H]6O3)[C@H]5O4 | 13 | 9.7 | 0.038 | 0.003 | 1 |
| C=C1C[C@@H]2CC[C@@]34C[C@@H]5O[C@@H]6C(O[C@H]7CC[C@H](CC(=O)C[C@@H]8[C@@H](OC)[C@@H](C[C@@H](O)CO)O[C@H]8C[C@H]8O[C@@H](CC[C@@H]1O2)C[C@@H](C)C8=C)O[C@@H]7[C@@H]6O3)[C@H]5O4 | 33 | 13 | 0.1 | 0.003 | 1.9 |
| C=C1C[C@@H]2CC[C@@]34C[C@@H]5O[C@@H]6C(O[C@H]7CC[C@H](CC(=O)C[C@@H]8[C@@H](OC)[C@@H](C[C@H](O)CN9CCCCC9)O[C@H]8C[C@H]8O[C@@H](CC[C@@H]1O2)C[C@@H](C)C8=C)O[C@@H]7[C@@H]6O3)[C@H]5O4 | 10 | 17 | 0.01 | 0.001 | 0.47 |
| C=C1C[C@@H]2CC[C@@]34C[C@@H]5O[C@@H]6C(O[C@H]7CC[C@H](CC(=O)C[C@@H]8[C@@H](OC)[C@@H](C[C@H](O)CNC(=O)c9cc(OC)c(OC)c(OC)c9)O[C@H]8C[C@H]8O[C@@H](CC[C@@H]1O2)C[C@@H](C)C8=C)O[C@@H]7[C@@H]6O3)[C@H]5O4 | 5 | 20 | 0.01 | 0.002 | 0.72 |
| C=C1C[C@@H]2CC[C@@]34C[C@@H]5O[C@@H]6C(O[C@H]7CC[C@H](CC(=O)O[C@@H]8[C@@H](C)[C@@H]9O[C@H](CO)[C@@H](O)C[C@@H]9O[C@H]8C[C@H]8O[C@@H](CC[C@@H]1O2)C[C@@H](C)C8=C)O[C@@H]7[C@@H]6O3)[C@H]5O4 | 24 | – | – | 0.009 | – |
| C=C1C[C@@H]2CC[C@@]34C[C@@H]5O[C@@H]6C(O[C@H]7CC[C@H](CC(=O)C[C@@H]8[C@@H](OC)[C@@H](C[C@H](O)CS(=O)(=O)c9ccc(Cl)cc9)O[C@H]8C[C@H]8O[C@@H](CC[C@@H]1O2)C[C@@H](C)C8=C)O[C@@H]7[C@@H]6O3)[C@H]5O4 | 10 | 3.2 | 0.03 | 0.003 | 0.66 |
| C=C1C[C@@H]2CC[C@@]34C[C@@H]5O[C@@H]6C(O[C@H]7CC[C@H](CC(=O)C[C@@H]8[C@@H](OC)[C@@H](C[C@H](O)CNC)O[C@H]8C[C@H]8O[C@@H](CC[C@@H]1O2)C[C@@H](C)C8=C)O[C@@H]7[C@@H]6O3)[C@H]5O4 | 1 | 7 | 0.01 | 0.01 | 3.3 |
| C=C1C[C@@H]2CC[C@@]34C[C@@H]5O[C@@H]6C(O[C@H]7CC[C@H](CC(=O)C[C@@H]8[C@@H](OC)[C@@H](CC(=O)CO)O[C@H]8C[C@H]8O[C@@H](CC[C@@H]1O2)C[C@@H](C)C8=C)O[C@@H]7[C@@H]6O3)[C@H]5O4 | 10 | 3.7 | 0.03 | 0.003 | 1.1 |
| C=C1C[C@@H]2CC[C@@]34C[C@@H]5O[C@@H]6C(O[C@H]7CC[C@H](CC(=O)O[C@@H]8[C@@H](C)[C@@H]9O[C@@H]%10C[C@]%11(C[C@@H]%12O[C@]%13(C[C@H](C)[C@@H]%14O[C@H]([C@@H](O)C[C@@H](O)CO)C[C@@H]%14O%13)C[C@H](C)[C@@H]%12O%11)O[C@@H]%10C[C@@H]9O[C@H]8C[C@H]8O[C@@H](CC[C@@H]1O2)C[C@@H](C)C8=C)O[C@@H]7[C@@H]6O3)[C@H]5O4 | 3 | 2.8 | 0.025 | 0.008 | 0.74 |
